Results pooled from the literature.
Protocols differ between the studies behind these lines.
Melanocortin receptor 3: Melanocortin receptor 3 (Mus musculus, UniProt P33033)
ADORA2B: Adenosine receptor A2b (ADORA2B, Homo sapiens, UniProt P29275)

N=C(N)NCCC[C@H](NC(=O)[C@H](CC(=O)O)NC(=O)[C@H](Cc1c[nH]c2ccccc12)NC(=O)[C@H](CCCNC(=N)N)NC(=O)[C@H](Cc1ccccc1)NC(=O)[C@H](Cc1c[nH]cn1)NC(=O)CN)C(=O)N[C@@H](Cc1ccccc1)C(=O)NCC(=O)O — EC50 (Melanocortin receptor 3; reporter gene, agonist): 0.76 µM
CCC(C)N1CCCn2c1nc1c2c(=O)n(C)c(=O)n1C (stereo not shown) — Ki (ADORA2B; ligand displacement, radioligand; cell membranes): > 10 µM
CSCC[C@H](NC(=O)[C@@H](NC(=O)[C@@H](N)Cc1ccc(O)cc1)C(C)C)C(=O)NCC(=O)N[C@@H](Cc1c[nH]cn1)C(=O)N[C@@H](Cc1ccccc1)C(=O)N[C@@H](CCCNC(=N)N)C(=O)N[C@@H](Cc1c[nH]c2ccccc12)C(=O)N[C@@H](CC(=O)O)C(=O)O — EC50 (Melanocortin receptor 3; reporter gene, agonist): 0.8 µM
Cc1[nH]c2ccccc2c1CCNC(=O)c1ccc(N(C)C)cc1 — Kb (Prostaglandin E2 receptor EP2 subtype (PTGER2, Homo sapiens, UniProt P43116); cAMP, antagonist, TR-FRET): ~0.01 µM
CCCCN1CCC(COC(=O)c2ccc(N)c(OCF)c2)CC1 — Ki (Muscarinic acetylcholine receptor M1 (CHRM1, Homo sapiens, UniProt P11229); cell-free assay, radioligand): > 10 µM
N=C(N)NCCC[C@H](NC(=O)[C@H](Cc1ccccc1)NC(=O)[C@@H](N)Cc1cnc[nH]1)C(=O)N[C@@H](Cc1c[nH]c2ccccc12)C(=O)O — EC50 (Melanocortin receptor 3; reporter gene, agonist): > 100 µM
CN1CCCn2c1nc1c2c(=O)n(C)c(=O)n1C — Ki (ADORA2B; ligand displacement, radioligand; cell membranes): > 10 µM
Cc1ncsc1-c1ccc(CNC(=O)[C@@H]2C[C@@H](O)CN2C(=O)[C@@H](NC(=O)C2(F)CC2)C(C)(C)C)c(OCCOc2ccc(CN3CCN(c4cc(-c5ccccc5O)nnc4N)CC3)cc2)c1 — Kd (Protein polybromo-1, bromodomain (PBRM1, Homo sapiens, UniProt Q86U86); binding, SPR): 0.83 µM
N[C@@H](CCC(=O)O)C(=O)O — EC50 (Metabotropic glutamate receptor 8 (Grm8, Rattus norvegicus, UniProt P70579); calcium signal, agonist): 0.77 µM
CCOc1cc(-c2nncn2C)ccc1Nc1ncc2cc(C)nc(NCC(C)(C)C)c2n1 — Kd (Dual serine/threonine and tyrosine protein kinase (DSTYK, Homo sapiens, UniProt Q6XUX3); binding, competition with immobilised ligand): 0.17 µM
CNC(=O)COc1cc2cc(Nc3nc(N4CCC(C(=O)NCCCCCCCNC(=O)C[C@@H]5N=C(c6ccc(Cl)cc6)c6c(sc(C)c6C)-n6c(C)nnc65)CC4)ncc3Cl)cc(OC)c2n(C)c1=O — Kd (B-cell lymphoma 6 protein (BCL6, Homo sapiens, UniProt P41182, C67R/C84N/C8Q); binding, ITC): > 1000 µM
CC(C)CC(C)N1CCCn2c1nc1c2c(=O)n(C)c(=O)n1C (stereo not shown) — Ki (ADORA2B; ligand displacement, radioligand; cell membranes): > 10 µM
CSCC[C@H](NC(=O)[C@@H](NC(=O)[C@@H](N)Cc1ccc(O)cc1)C(C)C)C(=O)NCC(=O)N[C@@H](Cc1c[nH]cn1)C(=O)N[C@@H](Cc1ccccc1)C(=O)N[C@@H](CCCNC(=N)N)C(=O)N[C@@H](Cc1c[nH]c2ccccc12)C(=O)N[C@@H](CC(=O)O)C(=O)N[C@@H](CCCNC(=N)N)C(=O)O — EC50 (Melanocortin receptor 3; reporter gene, agonist): 0.036 µM
